# High-throughput results as filed in PubChem.
# Shown are actives, neighbours in structure and some others; about 2.8% of the full set was active somewhere.
# NPY-Y1 antag: NPY-Y1 receptor antagonists, primary screen, cell-based. inhibition, % at 3.6 µM. Neuropeptide Y receptor type 1 (Homo sapiens), P25929. 200,000 compounds, 1% hits. HEK293-CNG Y1 cells, membrane potential fluorescence; NPY at EC95, then isoproterenol;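 active = inhibition above the campaign mean inhibition of all tested compounds plus 3 SD, cut at about 20% in these data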;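 note: 0% = DMSO wells given NPY plus isoproterenol and 100% = isoproterenol alone without NPY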
# Target sequence (P25929 whole entry, looked up): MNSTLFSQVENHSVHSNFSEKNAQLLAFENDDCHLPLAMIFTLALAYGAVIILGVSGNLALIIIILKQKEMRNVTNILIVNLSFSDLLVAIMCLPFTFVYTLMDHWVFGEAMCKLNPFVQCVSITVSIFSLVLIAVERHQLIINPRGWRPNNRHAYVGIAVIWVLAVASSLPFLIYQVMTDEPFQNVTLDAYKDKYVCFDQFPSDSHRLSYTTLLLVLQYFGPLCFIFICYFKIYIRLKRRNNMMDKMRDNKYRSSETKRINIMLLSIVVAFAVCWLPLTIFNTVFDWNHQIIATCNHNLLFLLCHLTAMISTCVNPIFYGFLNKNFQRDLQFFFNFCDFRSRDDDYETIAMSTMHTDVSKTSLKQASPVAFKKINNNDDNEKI
#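 Assay system: HEK293 cells with Y1 receptor plus CNG channel | Probe or stimulus: NPY (25 nM), isoproterenol (1 µM), Ro 20-1724 (25 µM) | Timing: Compound incubation 1 h at room temperature, readout 45 min post-stimulation | Measured by: Membrane-potential fluorescent dye readout | Benchmarks: High control isoproterenol alone, low control NPY with isoproterenol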
# PGE2 EP2 inh: human EP2 receptor antagonists, primary screen, TR-FRET cAMP, C6 glioma cells; AID 1422, 2008; C6 glioma cells expressing human EP2; cells stimulated with saturating PGE2; Prostaglandin E2 receptor EP2 subtype (Homo sapiens), P43116; 260,000 compounds, 0.52% hits; inhibition, % at 25 µM;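 active = percent inhibition above 40 after rounding to a whole number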;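 note: rat C6 glioma host cells with rolipram phosphodiesterase inhibitor present; the protocol text gives 20 µM as final concentration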
# NPY-Y2 antag: NPY-Y2 receptor antagonists, primary screen, cell-based. NPY-Y2 expressing cells, antagonist mode. 140,000 compounds, 0.99% hits. inhibition, % at 2.7 µM. Neuropeptide Y receptor type 2 (Homo sapiens), P49146;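 note: 0% = vehicle with agonist challenge and 100% = reference antagonist with challenge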
# NPY-Y1 PAM-ag: NPY-Y1 receptor potentiators or agonists, primary screen, cell-based; activation, % at 3.6 µM; 220,000 compounds, 0.37% hits; NPY-Y1 expressing cells, potentiator/agonist activation; AID 1304, 2008; in the data active = activation above about 33%, passing the limit was not always enough;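 note: cells stimulated with NPY at EC10 then isoproterenol at EC100; 0% = low agonist plus stimulus and 100% = saturating agonist plus stimulus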
# NPY-Y2 PAM-ag: NPY-Y2 potentiators or agonists, primary screen, cell-based. Neuropeptide Y receptor type 2 (Homo sapiens), P49146. cells expressing NPY-Y2, potentiator/agonist read-out. activation, % at 3.6 µM. 220,000 compounds, 0.45% hits; in the data active = activation above about 27%;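 note: cells stimulated with NPY near EC25 plus isoproterenol at EC100; 0% = vehicle plus submaximal agonist and 100% = vehicle plus saturating agonist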
# EP2 modulator: EP2 receptor modulators, cAMP readout, primary screen, cell-based, HTRF cAMP, PGE2 stimulation | Prostaglandin E2 receptor EP2 subtype (Homo sapiens), P43116 | EP2-expressing cells, cAMP HTRF FRET, PGE2 co-stimulation | induction, % at 25 µM | 260,000 compounds, 0.83% hits | AID 940, 2007;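 active = compounds whose cAMP rise, as percent of the full-agonist control response, exceeds 60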;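 note: rat C6 glioma line stably carrying human EP2 under a CMV promoter; the protocol text gives 20 µM as final concentration; 100% = response of wells given 1 µM PGE2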
# NPY1 antag conf: NPY-Y1 receptor antagonists, retest of hits, confirmation, HEK293-CNG cells, membrane potential fluorescence, triplicate; inhibition, % at 3.6 µM; 1,200 compounds, 21% hits; shares compounds with NPY-Y1 antag; AID 1254, 2008; cAMP; NPY challenge against isoproterenol-raised cAMP; in the data active = inhibition above about 20%;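 note: 0% = vehicle with agonist plus stimulus and 100% = stimulus alone without agonist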
# NPY-Y2 antag ct: NPY-Y2 receptor antagonists, selectivity check, confirmation, counter-screen for NPY-Y1 antagonist project, HEK293-CNG cells, membrane potential fluorescence, triplicate. shares compounds with NPY-Y1 antag. inhibition, % at 3.6 µM. 1,200 compounds, 28% hits. antagonism; cells given NPY, then isoproterenol. AID 1255, 2008;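 note: 0% = DMSO with agonist challenge and 100% = reference antagonist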
# * = called active by the depositor; · = not tested or not shown. Cut-off read from the data, not from the text of the source, unless noted: active = inhibition above about 17%; inactive = the rest.
SMILES,NPY-Y1 antag,PGE2 EP2 inh,NPY-Y2 antag,NPY-Y1 PAM-ag,NPY-Y2 PAM-ag,EP2 modulator,NPY1 antag conf,NPY-Y2 antag ct
CC(NC(=O)Cc1ccc(F)cc1)c1nc(-c2cccnc2)n[nH]1 (centres undefined),·,5,·,·,·,6,·,·
Cc1ccc2cc(CN(C(=S)NC(C)c3ccccc3)C3CCCC3)c(=O)[nH]c2c1C (centres undefined),·,13,·,·,·,50,·,·
COc1ccc(CN2Cc3cc4cc(OC)ccc4nc3OCC2=O)cc1,·,8,·,·,·,-40,·,·
COc1cc2cc(C)nc(Cc3cccc4ccccc34)c2cc1OC,27*,9,16,-35,-39,42,9,13
CCOc1cc(/C=N\NC(=O)c2ccc(NC(=O)C(C)(C)C)cc2)ccc1OC(=O)c1ccc(C)cc1,4,6,2,13,-4,-6,·,·
O=C1C=C(c2ccccc2)CC(/C=C/c2ccccc2)C1 (centres undefined),23*,9,9,-38,4,15,16,10
Cc1ccc(C(C)C)c(OCCCN2C(=O)NC(C)(C)C2=O)c1,-2,2,3,-4,-8,19,·,·
CO/N=C(\c1nonc1N)N1CCN(c2ccc(Cl)cc2[N+](=O)[O-])CC1,24*,·,13,2,-2,-32,16,9
Cc1ccccc1N/C(SCc1ccc(Cl)cc1)=C(/C#N)C(=O)NCc1ccco1,34*,5,12,-11,-39,23,12,8
Cc1nc(NCCNS(=O)(=O)c2ccccc2)c2c3c(sc2n1)CCCC3,·,10,·,·,·,-71,·,·
O=C(NCCN1C(=O)S/C(=C\c2ccccc2F)C1=O)C1CCN(S(=O)(=O)c2cccs2)CC1,20*,11,15,3,-4,-47,9,10
COc1ccc(CNC(=O)Cn2nc(C)n3c(cc4oc(C)cc43)c2=O)cc1,·,11,·,·,·,-1,·,·
Cc1cc(C)c(S(=O)(=O)N2CCC(C(=O)NC(C)C)CC2)c(C)c1,·,12,·,·,·,-49,·,·
COC(=O)c1c(NC(=O)CSc2nnnn2-c2ccccc2)sc2c1CCC(C)C2 (centres undefined),20*,11,14,-34,9,41,12,14
CCN1C(=O)c2ccc(C(=O)NCc3ccc4c(c3)OCO4)cc2C1=O,26*,6,3,-25,-5,3,5,8
Cc1cccc(C2(c3cccc(C)c3)OC(=O)c3ccccc32)c1,7,1,16,2,-6,38,·,·
CC(/C=C/c1ccc(C)o1)=C\C(=O)O,22*,5,8,-4,6,47,4,6
N#Cc1nc(-c2ccccc2F)oc1NCc1cccc2c1OCO2,28*,19,14,-40,-53,-46,6,7
CO/N=C(\c1nonc1N)N1CCN(c2ccc([N+](=O)[O-])cc2Cl)CC1,14,9,2,-11,10,7,·,·
Cc1cccc(C)c1NC(=O)CSc1nc2c(C)ccc(C)c2cc1C#N,·,17,·,·,·,-31,·,·
Cc1ccc(/C=N/NC(=O)c2ccccc2OCc2ccc(F)cc2)o1,22*,6,15,-107,-75,36,15,15
Cc1ccnc(N2CCN(C(=O)CSc3nc4ccccc4nc3N3CCC(C)CC3)CC2)c1,24*,6,·,-1,-8,19,10,8
O=C(NCCc1nc(-c2ccncc2)n[nH]1)C1c2ccccc2Oc2ccccc21,·,4,·,·,·,-68,·,·
CC1CCCN(c2nc3c(c(=O)[nH]c(=O)n3C)n2CCCSc2ncccn2)C1 (centres undefined),·,6,·,·,·,-31,·,·
COc1ccc(C(=O)N(CCO)Cc2cc3cc(C)ccc3[nH]c2=O)cc1,·,7,·,·,·,-11,·,·
SMILES,NPY-Y1 antag,PGE2 EP2 inh,NPY-Y2 antag,NPY-Y1 PAM-ag,NPY-Y2 PAM-ag,EP2 modulator,NPY1 antag conf,NPY-Y2 antag ct
COc1ccc(CC2(CO)CCN(C/C=C/c3ccccc3OC)CC2)cc1,27*,14,·,-30,-15,-53,17,23*
CCC(Oc1ccc(C)c(C)c1)C(=O)O (centres undefined),23*,3,6,-6,-3,26,5,6
Cc1ccc(NC(=O)CSc2nc3ccccc3c(=O)n2CCCN2CCCCC2)cc1Cl,23*,7,·,-70,-60,-94,45*,55*
COc1ccc(C2c3[nH]c4ccccc4c3CCN2CCCn2cccn2)c(C)c1C (centres undefined),36*,7,·,-15,-17,37,19,20*
Cc1cccc(/C(N)=N/OC(=O)COc2ccc(Cl)c(C)c2)c1,-3,11,11,1,16,-12,·,·
c1ccc(OCc2nn3c(C4CCCCC4)nnc3s2)cc1,27*,-3,9,-33,-14,-2,6,5
O=C(NNc1cccc(Cl)n1)c1ccc(Cl)cc1Cl,4,1,-1,12,-3,-16,·,·
Cc1ccc(C(c2nnnn2CC2CCCO2)N2CCN(C3CCCC3)CC2)cc1 (centres undefined),·,10,·,·,·,3,·,·
C=CCn1c(=O)c(C(=O)Nc2ccccc2Br)c(O)c2ccccc21,·,4,·,·,·,5,·,·
Cc1ccc(-c2c[n+](CC(=O)c3ccc(Br)cc3)c3n2CCCCC3)cc1,35*,19,·,-34,5,-33,52*,31*
CSc1cc(-c2ccccc2)n(Cc2ccc(Cl)cc2Cl)c(=O)c1C#N,24*,9,2,-13,-11,22,0,2
C=CCn1c(=O)c2c(nc3n2CCN3c2cccc(Cl)c2C)n(C)c1=O,-7,6,0,8,13,9,·,·
CN1[C@@H](C(=O)NCc2cccs2)C[C@@H](c2ccc(F)cc2)NS1(=O)=O,·,·,·,·,·,-18,·,·
COC(=O)[C@@]1(Cc2ccc(OC)cc2)[C@H]2c3cc(C(=O)N(C)C)n(Cc4ccc(OC(F)(F)F)cc4)c3C[C@H]2CN1C(=O)c1ccccc1,35*,4,16,3,9,43,14,6
Cc1cc(C)c2cc(CN(CCCO)C(=S)Nc3ccc(F)cc3)c(=O)[nH]c2c1,·,13,·,·,·,-4,·,·
